Measured values taken from PubChem BioAssay.
Active and inactive are the calls of the source.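 The calls were made as follows: active = growth inhibition above a set limit, 3 SD over mean compound inhibition, in both replicates (cut at about 43% in these data); inconclusive = above the limit in only one replicate; inactive = at or below the limit in both replicates.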

assay: Restrictive medium S. cerevisiae growth inhibition, OD615, pilot screen of yeast lifespan reduction project, restrictive growth control (AID 706); conditions: OD615, 48 h, at 10 µM, hits give high values
Outline: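 Buffer or medium: CSMM-D glucose medium. Material: genetically modified Saccharomyces cerevisiae, DeaD replicative lifespan assay strain. Times: 48 h compound exposure at 30 °C. Measured by: optical density at 615 nm.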

Growth inhibition, inactive:
O=C(NCCN1CCCCCC1)c1ccc(CS(=O)(=O)c2ccc(Br)cc2)o1 -14.6%
Cc1ccc(S(=O)(=O)NCCOC(=O)Nc2sc(=S)n(C)c2C)cc1 23.1%
COc1ccccc1CC(=O)Nc1ccc(OC)c(OC)c1 -4.82%
CCN(CC)C(=O)C1CCCc2c1[nH]c1ccc(Cl)cc21 (stereo not given) -4.67%
CCOC(=O)N1CCC(NC(=O)C2CCCN(C(=O)c3cc4sccc4n3C)C2)CC1 (stereo not given) -12.6%
CCOC(=O)c1[nH]c(C)c(C(=O)Nc2ccc(Cl)cc2)c1C 2.55%
O=C(NC(=O)c1cccc(F)c1)OC[C@@H]1CCCN2CCCC[C@H]12 -9.63%
COc1ccccc1-n1c(=O)[nH]c2c(C(N)=O)nc(-c3cccnc3)nc21 -16.8%
CC1(C)CC(=O)c2cnc(NC(=O)Cc3ccc(Cl)cc3)nc2C1 -16.6%
CC(C)(NC(=O)N1CCCC1)c1cccc(C(C)(C)NC(=O)N2CCCC2)c1 3.39%
COc1ccc(NC(=O)C2CCCN(S(=O)(=O)c3cccc4cccnc34)C2)cc1OC (stereo not given) 0.31%
CCOc1ccc(CCN2C(=O)C3C4C=CC(C4)C3C2=O)cc1OCC (stereo not given) 3.99%
COc1ccc(S(=O)(=O)N2CCN(c3ccc(C)cc3C)CC2)cc1OC 4.36%
O=C(C1CCN(c2nnc(-n3cccc3)s2)CC1)N1CCc2ccccc2C1 1.25%
CCOc1cc(C2C3=C(CCCC3=O)N(C)C3=C2C(=O)CCC3)cc(Cl)c1O -16.7%
